Laboratory results reported in ChEMBL document CHEMBL1123346, “Pyrimidinones. 3. N-substituted 6-phenylpyrimidinones and pyrimidinediones with diuretic/hypotensive and antiinflammatory activity” (J Med Chem, 1986).
Values belong to the compound of their own block, whether it stands above or below them. Calls of active or inactive are those of the source.

Assays:
[1] = test system: Rattus norvegicus; test: Inhibition of RPAR administered perorally at 50 mg/kg dose; assay type: functional; conditions: route oral
Procedure, shortened: (§1)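 Male Wistar rats (180-200 g), 5-10/group, dosed orally (water with Tween-80 suspension) 1 h before iv sensitization with 1 mg bovine serum albumin; 24-h fasted. 60 min later subplantar challenge with 200 µg anti-BSA in left hindpaw. Paw swelling by mercury displacement plethysmography at 2 h post-challenge.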

[2] = test system: Rattus norvegicus; test: Inhibition of RPAR administered perorally at 100 mg/kg dose; assay type: functional; conditions: route oral; procedure, shortened: as §1
[3] = test system: Rattus norvegicus; test: Inhibition of RPAR administered perorally at 25 mg/kg dose; assay type: functional; conditions: route oral; procedure, shortened: as §1
[4] = Sodium salt excretion in conscious rat at the dose of 0.3 mg/kg expressed as urinary excretion in treated rats/urinary excretion in control rats; assay type: ADME, organism-based, Urine; set-up: dose 0.3 mg/kg; conditions: in vivo
Procedure, shortened: (§2)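 Male rats (~160 g) fasted 24 h, water withheld 1.5 h; oral gavage of compound (0.3-100 mg/kg) in 25 mL/kg saline with 0.5% carboxymethylcellulose; 5 h urine collection in metabolism cages. Urine volume, Na+ and K+ (flame photometry) expressed as treated/control excretion ratio.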

[5] = Sodium salt excretion in conscious rat at the dose of 1.0 mg/kg expressed as urinary excretion in treated rats/urinary excretion in control rats; assay type: ADME, organism-based, Urine; set-up: dose 1 mg/kg; conditions: in vivo; procedure, shortened: as §2
[6] = Sodium salt excretion in conscious rat at the dose of 10 mg/kg expressed as urinary excretion in treated rats/urinary excretion in control rats; assay type: ADME, organism-based, Urine; set-up: dose 10 mg/kg; conditions: in vivo; procedure, shortened: as §2
[7] = test system: Rattus norvegicus; test: Compound was tested for urinary volume excretion in conscious rat at the dose of 1.0 mg/kg expressed as urinary excretion in treated rats/urinary excretion in control rats; assay type: ADME, organism-based, Urine; set-up: dose 1 mg/kg; conditions: in vivo; procedure, shortened: as §2
[8] = Potassium salt excretion in conscious rat at the dose of 1.0 mg/kg expressed as urinary excretion in treated rats/urinary excretion in control rats; assay type: ADME, organism-based, Urine; set-up: dose 1 mg/kg; conditions: in vivo; procedure, shortened: as §2
[9] = Potassium salt excretion in conscious rat at the dose of 30 mg/kg expressed as urinary excretion in treated rats/urinary excretion in control rats; assay type: ADME, organism-based, Urine; set-up: dose 30 mg/kg; conditions: in vivo; procedure, shortened: as §2
[10] = Potassium salt excretion in conscious rat at the dose of 3.0 mg/kg expressed as urinary excretion in treated rats/urinary excretion in control rats; assay type: ADME, organism-based, Urine; set-up: dose 3 mg/kg; conditions: in vivo; procedure, shortened: as §2
[11] = test system: Rattus norvegicus; test: Compound was tested for urinary volume excretion in conscious rat at the dose of 3.0 mg/kg expressed as urinary excretion in treated rats/urinary excretion in control rats; assay type: ADME, organism-based, Urine; set-up: dose 3 mg/kg; conditions: in vivo; procedure, shortened: as §2
[12] = Sodium salt excretion in conscious rat at the dose of 3.0 mg/kg expressed as urinary excretion in treated rats/urinary excretion in control rats; assay type: ADME, organism-based, Urine; set-up: dose 3 mg/kg; conditions: in vivo; procedure, shortened: as §2
[13] = test system: Rattus norvegicus; test: Compound was tested for urinary volume excretion in conscious rat at the dose of 10 mg/kg expressed as urinary excretion in treated rats/urinary excretion in control rats; assay type: ADME, organism-based, Urine; set-up: dose 10 mg/kg; conditions: in vivo; procedure, shortened: as §2
[14] = test system: Rattus norvegicus; test: Compound was tested for urinary volume excretion in conscious rat at the dose of 0.3 mg/kg expressed as urinary excretion in treated rats/urinary excretion in control rats; assay type: ADME, organism-based, Urine; set-up: dose 0.3 mg/kg; conditions: in vivo; procedure, shortened: as §2
[15] = Potassium salt excretion in conscious rat at the dose of 10 mg/kg expressed as urinary excretion in treated rats/urinary excretion in control rats; assay type: ADME, organism-based, Urine; set-up: dose 10 mg/kg; conditions: in vivo; procedure, shortened: as §2
[16] = test system: Rattus norvegicus; test: Compound was tested for urinary volume excretion in conscious rat at the dose of 100 mg/kg expressed as urinary excretion in treated rats/urinary excretion in control rats; assay type: ADME, organism-based, Urine; set-up: dose 100 mg/kg; conditions: in vivo; procedure, shortened: as §2
[17] = Potassium salt excretion in conscious rat at the dose of 0.3 mg/kg expressed as urinary excretion in treated rats/urinary excretion in control rats; assay type: ADME, organism-based, Urine; set-up: dose 0.3 mg/kg; conditions: in vivo; procedure, shortened: as §2
[18] = test system: Rattus norvegicus; test: Blood pressure change in rats after oral administration of 50 mg/kg dose after 24 hours; assay type: functional
Procedure, shortened: (§3)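 Restrained female Sprague–Dawley rats with indwelling aortic cannulas exteriorized at the nape; direct arterial pressure via transducer, mean pressure by electrical integration of phasic pressure. Readings before and 4 and 24 h after oral dosing (carboxymethylcellulose suspension, 10 mL/kg). Value is change in mean arterial pressure, averaged over two animals.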

[19] = Sodium salt excretion in conscious rat at the dose of 30 mg/kg expressed as urinary excretion in treated rats/urinary excretion in control rats; assay type: ADME, organism-based, Urine; set-up: dose 30 mg/kg; conditions: in vivo; procedure, shortened: as §2
[20] = test system: Rattus norvegicus; test: Blood pressure change in rats after oral administration of 50 mg/kg dose after 4 hours; assay type: functional; procedure, shortened: as §3
[21] = test system: Rattus norvegicus; test: Compound was tested for urinary volume excretion in conscious rat at the dose of 30 mg/kg expressed as urinary excretion in treated rats/urinary excretion in control rats; assay type: ADME, organism-based, Urine; set-up: dose 30 mg/kg; conditions: in vivo; procedure, shortened: as §2
[22] = Sodium salt excretion in conscious rat at the dose of 100 mg/kg expressed as urinary excretion in treated rats/urinary excretion in control rats; assay type: ADME, organism-based, Urine; set-up: dose 100 mg/kg; conditions: in vivo; procedure, shortened: as §2
[23] = Potassium salt excretion in conscious rat at the dose of 100 mg/kg expressed as urinary excretion in treated rats/urinary excretion in control rats; assay type: ADME, organism-based, Urine; set-up: dose 100 mg/kg; conditions: in vivo; procedure, shortened: as §2
[24] = species: Rattus norvegicus; test: Diuretic activity in rats; assay type: functional, Urine
Procedure, shortened: (§4)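 Male rats (~160 g) fasted 24 h, water withheld 1.5 h, both withheld during test. Gavage 25 mL/kg 0.9% saline with 0.5% carboxymethylcellulose containing compound at 40 mg/kg; urine collected 5 h in metabolism cages. Two-stage test, T/C urine volume per stage; active if product of stage T/Cs ≥3.34.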

[25] = species: Rattus norvegicus; test: Compound was tested for diuretic activity in rats; I=Inactive; assay type: functional, organism-based; conditions: Urine; procedure, shortened: as §4
[26] = test system: Rattus norvegicus; test: Compound was tested for inhibition of RPAR administered perorally at 25 mg/kg dose; I=Inactive; assay type: functional, organism-based; set-up: dose 25 mg/kg; procedure, shortened: as §1

Structure (SMILES): CNc1nc(O)c(Br)c(-c2ccccc2)n1
inhibition in vivo at 50 mg/kg [1]: 78% | inhibition in vivo at 100 mg/kg [2]: 82% | inhibition in vivo at 25 mg/kg [3]: 42%

Na+ excretion [4]: 1.1 | Na+ excretion [5]: 1.1 | Na+ excretion [6]: 1.5 | Urinary volume [7]: 1.2 | K+ excretion [8]: 1 | K+ excretion [9]: 2.2 | K+ excretion [10]: 1.3 | Urinary volume [11]: 1.3 | Na+ excretion [12]: 1.1 | Urinary volume [13]: 2.2 | Urinary volume [14]: 1.1 | K+ excretion [15]: 1.6 | Urinary volume [16]: 7.2 | K+ excretion [17]: 1 | Na+ excretion [19]: 3.1 | Urinary volume [21]: 4.7 | Na+ excretion [22]: 4.5 | K+ excretion [23]: 3.2
Structure (SMILES): NS(=O)(=O)c1cc(C(=O)O)c(NCc2ccco2)cc1Cl [FUROSEMIDE]
MABP change [18]: -3 mmHg | MABP change [20]: 1 mmHg | Diuretic activity [24]: 31.25

Na+ excretion [4]: 1.1 | Na+ excretion [5]: 1.3 | Na+ excretion [6]: 2.3 | Urinary volume [7]: 1.2 | K+ excretion [8]: 1 | K+ excretion [9]: 1.5 | K+ excretion [10]: 1.1 | Urinary volume [11]: 1.3 | Na+ excretion [12]: 1.5 | Urinary volume [13]: 2.5 | Urinary volume [14]: 1.1 | K+ excretion [15]: 1.3 | Urinary volume [16]: 2.7 | K+ excretion [17]: 1.1 | Na+ excretion [19]: 2.9 | Urinary volume [21]: 2.6 | Na+ excretion [22]: 2.8 | K+ excretion [23]: 1.3
Structure (SMILES): Nc1nc(=O)c(Br)c(-c2ccccc2)[nH]1 [BROPIRIMINE]
inhibition in vivo at 50 mg/kg [1]: 31% | inhibition in vivo at 100 mg/kg [2]: 44% | inhibition in vivo at 25 mg/kg [3]: 13% | MABP change [18]: -22 mmHg | MABP change [20]: 0 mmHg | Diuretic activity [24]: 7.41

Structure (SMILES): Nc1nc(O)cc(-c2ccccc2)n1
Diuretic activity [25]: inactive | inhibition [26]: inactive

Structure (SMILES): N=C(N)Nc1nc(O)c(I)c(-c2ccccc2)n1
MABP change [18]: 3 mmHg | MABP change [20]: -2 mmHg

Structure (SMILES): Cn1c(-c2ccccc2)cc(=O)[nH]c1=O
inhibition in vivo at 50 mg/kg [1]: 47% | inhibition in vivo at 100 mg/kg [2]: 79% | inhibition in vivo at 25 mg/kg [3]: 27% | MABP change [18]: 6 mmHg | MABP change [20]: 4 mmHg

Structure (SMILES): Cn1c(-c2ccccc2)c(I)c(=O)[nH]c1=O
inhibition in vivo at 50 mg/kg [1]: 44% | inhibition in vivo at 100 mg/kg [2]: 73% | inhibition in vivo at 25 mg/kg [3]: 33% | MABP change [18]: -1 mmHg | MABP change [20]: 15 mmHg

Structure (SMILES): N=C(N)Nc1nc(O)c(Br)c(-c2ccccc2)n1
MABP change [18]: -1 mmHg | MABP change [20]: -2 mmHg

Structure (SMILES): CN(C)c1nc(O)c(I)c(-c2ccccc2)n1
MABP change [18]: 2 mmHg | MABP change [20]: 1 mmHg

Structure (SMILES): Cn1c(-c2ccccc2)c(Br)c(=O)n(C)c1=O
inhibition in vivo at 50 mg/kg [1]: 36% | inhibition in vivo at 100 mg/kg [2]: 59%

Structure (SMILES): Cn1c(=O)cc(-c2ccccc2)[nH]c1=O
MABP change [18]: 6 mmHg | MABP change [20]: 0 mmHg

Structure (SMILES): CC(=O)Nc1nc(O)c(Br)c(-c2ccccc2)n1
MABP change [18]: 1 mmHg | MABP change [20]: 4 mmHg
